Several values for one entry are separate records, joined by “and”; a condition that tells them apart may be missing. Equal values may be shown once. Read-outs that look alike come from different tables or passages of the source.
Assays:
[1] = cited from earlier work
[2] = format: in vivo, human
CYP3A4/5 = assay: In vitro CYP inhibition; format: in vitro ADME
CYP2C8 = assay: In vitro CYP inhibition; format: in vitro ADME
CYP2A6 = assay: In vitro CYP inhibition; format: in vitro ADME
CYP2B6 = assay: In vitro CYP inhibition; format: in vitro ADME
[3] = format: in vivo, human; remark: listed apart in the source
CYP2E1 = assay: In vitro CYP inhibition; format: in vitro ADME
[4] = Adverse events in the bupropion study; format: in vivo, human; conditions: monotherapy period, days 1–14, n = 30
CYP2C19 = assay: In vitro CYP inhibition; format: in vitro ADME
CYP2D6 = assay: In vitro CYP inhibition; format: in vitro ADME
CYP1A2 = assay: In vitro CYP inhibition; format: in vitro ADME
CYP2C9 = assay: In vitro CYP inhibition; format: in vitro ADME
[5] = format: in vivo, human; remark: listed apart in the source
How it was run: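 Open-label, randomized, 1-sequence design in healthy adults aged 18–55 y with BMI 19–30 kg/m2 (N = 36 across two arms). Test compound given as a single 10 mg dose on day 1, then a 14-day washout. The azole antifungal (CYP3A/P-gp inhibitor) was given at 400 mg once daily on days 15–21, with test compound 10 mg on day 21. EDTA plasma was sampled predose and 1–120 h postdose on days 1 and 21. Analysis used SPE and HPLC. Noncompartmental AUClast, AUC∞ and Cmax were derived. A mixed-effects model (treatment fixed, subject random) gave back-transformed LS-mean ratios with 90% CI.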

P-glycoprotein (P-gp) = P-glycoprotein (P-gp) (Homo sapiens, UniProt P08183); assay: In vitro P-gp net efflux ratio; format: in vitro ADME; conditions: compared with digoxin; unpublished results
[6] = cited from earlier work; remark: listed apart in the source
[7] = format: in vivo, human; remark: listed apart in the source
[8] = format: in vivo, human; remark: listed apart in the source
How it was run: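 Open-label, randomized, 1-sequence design in healthy adults aged 18–55 y with BMI 19–30 kg/m2 (N = 36 across two arms). Test compound given as a single 10 mg dose on day 1, then a 14-day washout. The azole antifungal was given at 200 mg once daily on days 15–21, with test compound 10 mg on day 21. EDTA plasma was sampled predose and 1–120 h postdose on days 1 and 21. Analysis used SPE and HPLC. Noncompartmental AUClast, AUC∞ and Cmax were derived. A mixed-effects model (treatment fixed, subject random) was applied, and back-transformed LS-mean ratios with 90% CI are reported.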

[9] = co-administered with rifampicin vs vortioxetine alone
[10] = co-administered with ketoconazole vs vortioxetine alone
[11] = co-administered with bupropion vs vortioxetine alone
[12] = co-administered with fluconazole vs vortioxetine alone

Sequence of P-glycoprotein (P-gp) (P08183 whole entry): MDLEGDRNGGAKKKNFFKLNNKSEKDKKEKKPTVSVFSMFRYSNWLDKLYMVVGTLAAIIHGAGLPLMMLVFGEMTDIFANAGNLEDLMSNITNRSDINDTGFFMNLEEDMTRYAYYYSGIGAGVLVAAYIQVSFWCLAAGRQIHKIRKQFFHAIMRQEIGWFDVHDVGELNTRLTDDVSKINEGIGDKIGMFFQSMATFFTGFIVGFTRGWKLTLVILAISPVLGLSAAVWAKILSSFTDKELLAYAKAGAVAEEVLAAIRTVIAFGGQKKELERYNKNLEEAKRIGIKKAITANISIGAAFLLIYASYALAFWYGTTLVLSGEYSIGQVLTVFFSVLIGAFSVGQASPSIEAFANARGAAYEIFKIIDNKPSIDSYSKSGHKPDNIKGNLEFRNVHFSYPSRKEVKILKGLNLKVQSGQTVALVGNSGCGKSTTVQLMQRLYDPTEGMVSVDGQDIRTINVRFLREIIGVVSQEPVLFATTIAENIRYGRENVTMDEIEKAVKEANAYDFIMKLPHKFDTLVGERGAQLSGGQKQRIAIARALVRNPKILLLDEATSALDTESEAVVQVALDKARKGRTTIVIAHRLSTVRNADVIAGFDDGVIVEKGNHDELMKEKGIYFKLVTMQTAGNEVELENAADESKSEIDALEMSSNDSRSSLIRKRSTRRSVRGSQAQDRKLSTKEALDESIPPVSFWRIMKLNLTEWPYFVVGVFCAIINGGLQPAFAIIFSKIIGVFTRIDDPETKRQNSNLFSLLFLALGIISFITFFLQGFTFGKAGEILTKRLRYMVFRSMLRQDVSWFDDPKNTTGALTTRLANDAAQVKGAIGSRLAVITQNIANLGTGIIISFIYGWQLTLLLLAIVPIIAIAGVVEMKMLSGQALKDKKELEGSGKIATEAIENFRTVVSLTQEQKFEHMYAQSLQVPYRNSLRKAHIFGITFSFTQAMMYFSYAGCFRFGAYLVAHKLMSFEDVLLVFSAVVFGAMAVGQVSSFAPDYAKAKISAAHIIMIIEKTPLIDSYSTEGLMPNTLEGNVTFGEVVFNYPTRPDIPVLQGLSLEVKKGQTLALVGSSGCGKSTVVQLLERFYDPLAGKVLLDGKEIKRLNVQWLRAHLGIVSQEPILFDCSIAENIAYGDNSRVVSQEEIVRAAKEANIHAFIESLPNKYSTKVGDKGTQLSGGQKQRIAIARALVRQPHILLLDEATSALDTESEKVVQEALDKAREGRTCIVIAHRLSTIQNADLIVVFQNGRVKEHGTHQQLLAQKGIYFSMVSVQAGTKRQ

Br.Cc1ccc(Sc2ccccc2N2CCNCC2)c(C)c1 [Vortioxetine, 1-[2-(2,4-dimethylphenylsulfanyl)-phenyl]-piperazine-hydrobromide]
drug-related material excreted in the feces [1]: one-third
drug-related material excreted in the urine ([1]; primarily as Lu AA34443 and its glucuronide): two-thirds
AUC ([2]; human, plasma, 10 mg): 243 ng·h/mL
Cmax ([2]; human, plasma, 10 mg): 13.8 ng/mL
AUC24 ratio (test/reference) ([2]; with omeprazole vs alone): 105.5%
Cmax ratio (test/reference) ([2]; with omeprazole vs alone): 100.5%
inhibitory concentration/inhibition constant ratio ([I]/Ki) (CYP3A4/5): ≤ 0.024
inhibitory concentration/inhibition constant ratio ([I]/Ki) (CYP2C8): ≤ 0.024
inhibitory concentration/inhibition constant ratio ([I]/Ki) (CYP2A6): ≤ 0.024
inhibitory concentration/inhibition constant ratio ([I]/Ki) (CYP2B6): ≤ 0.024
decrease in vortioxetine AUC (exposure) [3, 9]: 72% and 72 to 77%
decrease in vortioxetine Cmax [3, 9]: 51%
AUC(0-t) ([3]; human, plasma, 20 mg): 438 ng·h/mL
Cmax ([3]; human, plasma, 20 mg): 8.92 ng/mL
AUClast ratio (test/reference) ([3]; with rifampicin vs alone): 27.74%
Cmax ratio (test/reference) ([3]; with rifampicin vs alone): 49.11%
inhibitory concentration/inhibition constant ratio ([I]/Ki) (CYP2E1): ≤ 0.024
Abnormal dreams [4]: 2 (6.7) number of subjects (%)
Agitation [4]: 0 number of subjects (%)
Anxiety [4]: 0 number of subjects (%)
Constipation [4]: 3 (10.0) number of subjects (%)
Dizziness [4]: 1 (3.3) number of subjects (%)
Dyspepsia [4]: 1 (3.3) number of subjects (%)
Fatigue [4]: 1 (3.3) number of subjects (%)
Headache [4]: 4 (13.3) number of subjects (%)
Hyperhidrosis [4]: 0 number of subjects (%)
Insomnia [4]: 1 (3.3) number of subjects (%)
Nausea [4]: 9 (30.0) number of subjects (%)
Oropharyngeal pain [4]: 0 number of subjects (%)
Palpitations [4]: 2 (6.7) number of subjects (%)
Somnolence [4]: 0 number of subjects (%)
Tremor [4]: 0 number of subjects (%)
URTI (upper respiratory tract infection) [4]: 0 number of subjects (%)
Vertigo [4]: 0 number of subjects (%)
Vomiting [4]: 3 (10.0) number of subjects (%)
inhibitory concentration/inhibition constant ratio ([I]/Ki) (CYP2C19): ≤ 0.024
inhibitory concentration/inhibition constant ratio ([I]/Ki) (CYP2D6): ≤ 0.024
inhibitory concentration/inhibition constant ratio ([I]/Ki) (CYP1A2): ≤ 0.024
inhibitory concentration/inhibition constant ratio ([I]/Ki) (CYP2C9): ≤ 0.024
increase in vortioxetine AUC [5, 10]: 30%
increase in vortioxetine Cmax [5, 10]: 26%
AUC(0-t) ([5]; human, plasma, 10 mg): 262 ng·h/mL
Cmax ([5]; human, plasma, 10 mg): 4.92 ng/mL
AUClast ratio (test/reference) ([5]; with ketoconazole vs alone): 130.48%
Cmax ratio (test/reference) ([5]; with ketoconazole vs alone): 125.73%
in vitro net efflux ratio (P-gp substrate) (P-glycoprotein (P-gp)): much lower than that of the P-gp substrate digoxin
elimination half-life [6]: 57 h
steady-state volume of distribution [6]: approximately 2600 L
oral bioavailability ([6]; independent of food): 75%
increase in exposure of vortioxetine ([7]; bupropion added to vortioxetine): approximately 100%
increase in vortioxetine AUC [7, 11]: 128%
increase in vortioxetine Cmax [7, 11]: 114%
AUC ([7]; human, plasma, 10 mg): 308 ng·h/mL
Cmax ([7]; human, plasma, 10 mg): 15.9 ng/mL
AUC24 ratio (test/reference) ([7]; with bupropion vs alone): 228.30%
Cmax ratio (test/reference) ([7]; with bupropion vs alone): 213.57%
increase in vortioxetine AUC [8, 12]: 46%
increase in vortioxetine Cmax [8, 12]: 15%
AUC(0-t) ([8]; human, plasma, 10 mg): 222 ng·h/mL
Cmax ([8]; human, plasma, 10 mg): 4.52 ng/mL
AUClast ratio (test/reference) ([8]; with fluconazole vs alone): 146.17%
Cmax ratio (test/reference) ([8]; with fluconazole vs alone): 114.64%

From PMC3775155 (Clinical Drug Investigation, 2013)
